Laboratory results from ChEMBL document CHEMBL5335771, “Thioxanthenone-based derivatives as multitarget therapeutic leads for Alzheimer's disease” (Eur J Med Chem, 2023).

Tests used:
[1] = biological target: Cholinesterase (Homo sapiens, UniProt P06276); experiment: Inhibition of human recombinant BChE using acetylthiocholine iodide as substrate preincubated for 20 mins followed by substrate addition by DTNB reagent based Ellman's method
In short: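 Human BChE was assayed by the Ellman spectrophotometric method. IC50 values are means of three independent experiments, each run in triplicate.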

[2] = biological target: T1, Microtubule-associated protein tau (Homo sapiens, UniProt P10636); experiment: Inhibition of tau (unknown origin) aggregation expressed in Escherichia coli BL21 (DE3)
In short: (§1)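 E. coli BL21(DE3) carrying pTARA (T7 RNA polymerase under PBAD) and pRKT42 (four-repeat tau) grown at 37 °C in M9 with 0.5% glucose, antibiotics and 250 μM ThS to OD600 0.6. […] ThS fluorescence ex 430/em 485 nm, normalized to tau-expressing cells (100%) and non-expressing cells (0%); OD600 checked for growth.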

[3] = biological target: Acetylcholinesterase (Electrophorus electricus, UniProt O42275); experiment: Inhibition of electric eel AChE using acetylthiocholine iodide as substrate preincubated for 20 mins followed by substrate addition by DTNB reagent based Ellman's method
[4] = biological target: Amyloid-beta precursor protein (Homo sapiens, UniProt P05067); experiment: Inhibition of amyloid beta 40 peptide (unknown origin) aggregation incubated for 2 hr by ThT fluorescence based spectrofluorimetric analysis
In short: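 Aβ40 peptide aggregation enhanced with 2% HFIP; thioflavin T fluorescence read-out; run in triplicate.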

[5] = biological target: Acetylcholinesterase (Homo sapiens, UniProt P22303); experiment: Inhibition of human recombinant AChE using acetylthiocholine iodide as substrate preincubated for 20 mins followed by substrate addition by DTNB reagent based Ellman's method
[6] = biological target: Cholinesterase (Equus caballus, UniProt P81908); experiment: Inhibition of equine serum BChE using butyrylthiocholine iodide as substrate preincubated for 20 mins followed by substrate addition by DTNB reagent based Ellman's method; format: cell-free
[7] = biological target: T1, Microtubule-associated protein tau; experiment: Inhibition of tau (unknown origin) aggregation expressed in Escherichia coli BL21 (DE3) at 10 uM relative to control; in short: as §1
[8] = Cytotoxicity against mouse brain Primary embryonic cortical cell assessed as cell death at 2.5 uM incubated for 5 hrs by propidium iodide dye based spectrofluorometric analysis relative to control; format: toxicity
In short: (§2)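 Primary cortical cultures from E16.5 mouse embryo brains, trypsinized, plated on poly-D-lysine, grown in Neurobasal with glutamine, glucose, 5% horse serum and B27; compounds added at 4 DIV. Propidium iodide 30 μM; baseline F1 read 1 h after PI; ex 530/em 645 nm. Fmax after digitonin permeabilization. % death = 100×(Fn−F1)/(Fmax−F1); mean of three independent experiments.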

[9] = Cytotoxicity against mouse brain Primary embryonic cortical cell assessed as cell death at 5 uM incubated for 5 hrs by propidium iodide dye based spectrofluorometric analysis relative to control; format: toxicity; in short: as §2
[10] = Cytotoxicity against mouse brain Primary embryonic cortical cell assessed as cell death at 5 uM incubated for 24 hrs by propidium iodide dye based spectrofluorometric analysis relative to control; format: toxicity; in short: as §2
[11] = Cytotoxicity against mouse brain Primary embryonic cortical cell assessed as cell death at 10 uM incubated for 6 hrs by propidium iodide dye based spectrofluorometric analysis relative to control; format: toxicity; in short: as §2
[12] = Cytotoxicity against mouse brain Primary embryonic cortical cell assessed as cell death at 10 uM incubated for 5 hrs by propidium iodide dye based spectrofluorometric analysis relative to control; format: toxicity; in short: as §2
[13] = Cytotoxicity against mouse brain Primary embryonic cortical cell assessed as cell death at 10 uM incubated for 2 hrs by propidium iodide dye based spectrofluorometric analysis relative to control; format: toxicity; in short: as §2
[14] = Cytotoxicity against mouse brain Primary embryonic cortical cell assessed as cell death at 5 uM incubated for 2 hrs by propidium iodide dye based spectrofluorometric analysis relative to control; format: toxicity; in short: as §2
[15] = Cytotoxicity against mouse brain Primary embryonic cortical cell assessed as cell death at 10 uM incubated for 48 hrs by propidium iodide dye based spectrofluorometric analysis relative to control; format: toxicity; in short: as §2
[16] = Cytotoxicity against mouse brain Primary embryonic cortical cell assessed as cell death at 10 uM incubated for 72 hrs by propidium iodide dye based spectrofluorometric analysis relative to control; format: toxicity; in short: as §2
[17] = Cytotoxicity against mouse brain Primary embryonic cortical cell assessed as cell death at 30 uM incubated for 24 hrs by propidium iodide dye based spectrofluorometric analysis relative to control; format: toxicity; in short: as §2
[18] = Cytotoxicity against mouse brain Primary embryonic cortical cell assessed as cell death at 10 uM incubated for 24 hrs by propidium iodide dye based spectrofluorometric analysis relative to control; format: toxicity; in short: as §2
[19] = Cytotoxicity against mouse brain Primary embryonic cortical cell assessed as cell death at 30 uM incubated for 2 hrs by propidium iodide dye based spectrofluorometric analysis relative to control; format: toxicity; in short: as §2
[20] = Cytotoxicity against mouse brain Primary embryonic cortical cell assessed as cell death at 5 uM incubated for 3 hrs by propidium iodide dye based spectrofluorometric analysis relative to control; format: toxicity; in short: as §2
[21] = Cytotoxicity against mouse brain Primary embryonic cortical cell assessed as cell death at 30 uM incubated for 3 hrs by propidium iodide dye based spectrofluorometric analysis relative to control; format: toxicity; in short: as §2
[22] = Cytotoxicity against mouse brain Primary embryonic cortical cell assessed as cell death at 2.5 uM incubated for 6 hrs by propidium iodide dye based spectrofluorometric analysis relative to control; format: toxicity; in short: as §2
[23] = Cytotoxicity against mouse brain Primary embryonic cortical cell assessed as cell death at 5 uM incubated for 1 hr by propidium iodide dye based spectrofluorometric analysis relative to control; format: toxicity; in short: as §2
[24] = Cytotoxicity against mouse brain Primary embryonic cortical cell assessed as cell death at 5 uM incubated for 4 hrs by propidium iodide dye based spectrofluorometric analysis relative to control; format: toxicity; in short: as §2
[25] = Cytotoxicity against mouse brain Primary embryonic cortical cell assessed as cell death at 2.5 uM incubated for 3 hrs by propidium iodide dye based spectrofluorometric analysis relative to control; format: toxicity; in short: as §2
[26] = Cytotoxicity against mouse brain Primary embryonic cortical cell assessed as cell death at 10 uM incubated for 1 hr by propidium iodide dye based spectrofluorometric analysis relative to control; format: toxicity; in short: as §2
[27] = Cytotoxicity against mouse brain Primary embryonic cortical cell assessed as cell death at 5 uM incubated for 48 hrs by propidium iodide dye based spectrofluorometric analysis relative to control; format: toxicity; in short: as §2
[28] = Cytotoxicity against mouse brain Primary embryonic cortical cell assessed as cell death at 2.5 uM incubated for 1 hr by propidium iodide dye based spectrofluorometric analysis relative to control; format: toxicity; in short: as §2
[29] = Cytotoxicity against mouse brain Primary embryonic cortical cell assessed as cell death at 10 uM incubated for 3 hrs by propidium iodide dye based spectrofluorometric analysis relative to control; format: toxicity; in short: as §2
[30] = Cytotoxicity against mouse brain Primary embryonic cortical cell assessed as cell death at 5 uM incubated for 72 hrs by propidium iodide dye based spectrofluorometric analysis relative to control; format: toxicity; in short: as §2
[31] = Cytotoxicity against mouse brain Primary embryonic cortical cell assessed as cell death at 10 uM incubated for 4 hrs by propidium iodide dye based spectrofluorometric analysis relative to control; format: toxicity; in short: as §2
[32] = Cytotoxicity against mouse brain Primary embryonic cortical cell assessed as cell death at 5 uM incubated for 6 hrs by propidium iodide dye based spectrofluorometric analysis relative to control; format: toxicity; in short: as §2
[33] = Cytotoxicity against mouse brain Primary embryonic cortical cell assessed as cell death at 30 uM incubated for 5 hrs by propidium iodide dye based spectrofluorometric analysis relative to control; format: toxicity; in short: as §2
[34] = Cytotoxicity against mouse brain Primary embryonic cortical cell assessed as cell death at 2.5 uM incubated for 4 hrs by propidium iodide dye based spectrofluorometric analysis relative to control; format: toxicity; in short: as §2
[35] = Cytotoxicity against mouse brain Primary embryonic cortical cell assessed as cell death at 30 uM incubated for 72 hrs by propidium iodide dye based spectrofluorometric analysis relative to control; format: toxicity; in short: as §2
[36] = Cytotoxicity against mouse brain Primary embryonic cortical cell assessed as cell death at 2.5 uM incubated for 72 hrs by propidium iodide dye based spectrofluorometric analysis relative to control; format: toxicity; in short: as §2
[37] = Cytotoxicity against mouse brain Primary embryonic cortical cell assessed as cell death at 2.5 uM incubated for 2 hrs by propidium iodide dye based spectrofluorometric analysis relative to control; format: toxicity; in short: as §2
[38] = Cytotoxicity against mouse brain Primary embryonic cortical cell assessed as cell death at 30 uM incubated for 48 hrs by propidium iodide dye based spectrofluorometric analysis relative to control; format: toxicity; in short: as §2
[39] = Cytotoxicity against mouse brain Primary embryonic cortical cell assessed as cell death at 2.5 uM incubated for 48 hrs by propidium iodide dye based spectrofluorometric analysis relative to control; format: toxicity; in short: as §2
[40] = Cytotoxicity against mouse brain Primary embryonic cortical cell assessed as cell death at 30 uM incubated for 1 hr by propidium iodide dye based spectrofluorometric analysis relative to control; format: toxicity; in short: as §2
[41] = Cytotoxicity against mouse brain Primary embryonic cortical cell assessed as cell death at 30 uM incubated for 4 hrs by propidium iodide dye based spectrofluorometric analysis relative to control; format: toxicity; in short: as §2
[42] = Cytotoxicity against mouse brain Primary embryonic cortical cell assessed as cell death at 2.5 uM incubated for 24 hrs by propidium iodide dye based spectrofluorometric analysis relative to control; format: toxicity; in short: as §2
[43] = Cytotoxicity against mouse brain Primary embryonic cortical cell assessed as cell death at 30 uM incubated for 6 hrs by propidium iodide dye based spectrofluorometric analysis relative to control; format: toxicity; in short: as §2

Chain of Cholinesterase (Equus caballus, UniProt P81908) (P81908 whole entry): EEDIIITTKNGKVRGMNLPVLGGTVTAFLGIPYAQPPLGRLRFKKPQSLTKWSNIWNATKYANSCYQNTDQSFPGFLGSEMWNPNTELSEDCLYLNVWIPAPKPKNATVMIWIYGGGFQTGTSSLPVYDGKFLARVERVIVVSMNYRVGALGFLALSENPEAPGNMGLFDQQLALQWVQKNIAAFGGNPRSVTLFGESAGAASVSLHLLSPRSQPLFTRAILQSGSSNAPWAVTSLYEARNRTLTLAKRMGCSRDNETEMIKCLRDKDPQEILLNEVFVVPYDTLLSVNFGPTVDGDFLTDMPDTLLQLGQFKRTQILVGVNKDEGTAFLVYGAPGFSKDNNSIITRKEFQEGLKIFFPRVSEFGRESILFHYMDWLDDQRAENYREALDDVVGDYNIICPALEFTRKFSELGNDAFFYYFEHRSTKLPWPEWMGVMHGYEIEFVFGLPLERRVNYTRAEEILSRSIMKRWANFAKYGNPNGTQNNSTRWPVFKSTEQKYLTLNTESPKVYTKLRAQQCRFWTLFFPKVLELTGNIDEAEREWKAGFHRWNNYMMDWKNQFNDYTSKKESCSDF
Chain of Acetylcholinesterase (Homo sapiens, UniProt P22303) (P22303 whole entry): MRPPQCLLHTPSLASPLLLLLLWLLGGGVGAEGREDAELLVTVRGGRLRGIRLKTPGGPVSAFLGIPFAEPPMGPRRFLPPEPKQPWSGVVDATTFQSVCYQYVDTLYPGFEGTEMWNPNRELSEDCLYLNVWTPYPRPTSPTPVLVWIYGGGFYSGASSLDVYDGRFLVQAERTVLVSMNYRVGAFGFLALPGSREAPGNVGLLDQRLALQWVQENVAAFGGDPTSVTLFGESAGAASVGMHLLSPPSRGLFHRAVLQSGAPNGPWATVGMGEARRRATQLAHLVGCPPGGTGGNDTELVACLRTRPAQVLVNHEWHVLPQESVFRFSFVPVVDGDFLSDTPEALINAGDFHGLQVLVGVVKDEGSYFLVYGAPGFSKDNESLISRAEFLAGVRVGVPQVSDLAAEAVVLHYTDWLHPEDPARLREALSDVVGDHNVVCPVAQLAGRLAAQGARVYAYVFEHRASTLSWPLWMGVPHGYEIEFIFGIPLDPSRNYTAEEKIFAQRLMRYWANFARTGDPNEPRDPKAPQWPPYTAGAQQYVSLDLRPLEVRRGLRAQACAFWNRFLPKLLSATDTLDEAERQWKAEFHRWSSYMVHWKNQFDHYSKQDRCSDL
Chain of Amyloid-beta precursor protein (P05067 whole entry): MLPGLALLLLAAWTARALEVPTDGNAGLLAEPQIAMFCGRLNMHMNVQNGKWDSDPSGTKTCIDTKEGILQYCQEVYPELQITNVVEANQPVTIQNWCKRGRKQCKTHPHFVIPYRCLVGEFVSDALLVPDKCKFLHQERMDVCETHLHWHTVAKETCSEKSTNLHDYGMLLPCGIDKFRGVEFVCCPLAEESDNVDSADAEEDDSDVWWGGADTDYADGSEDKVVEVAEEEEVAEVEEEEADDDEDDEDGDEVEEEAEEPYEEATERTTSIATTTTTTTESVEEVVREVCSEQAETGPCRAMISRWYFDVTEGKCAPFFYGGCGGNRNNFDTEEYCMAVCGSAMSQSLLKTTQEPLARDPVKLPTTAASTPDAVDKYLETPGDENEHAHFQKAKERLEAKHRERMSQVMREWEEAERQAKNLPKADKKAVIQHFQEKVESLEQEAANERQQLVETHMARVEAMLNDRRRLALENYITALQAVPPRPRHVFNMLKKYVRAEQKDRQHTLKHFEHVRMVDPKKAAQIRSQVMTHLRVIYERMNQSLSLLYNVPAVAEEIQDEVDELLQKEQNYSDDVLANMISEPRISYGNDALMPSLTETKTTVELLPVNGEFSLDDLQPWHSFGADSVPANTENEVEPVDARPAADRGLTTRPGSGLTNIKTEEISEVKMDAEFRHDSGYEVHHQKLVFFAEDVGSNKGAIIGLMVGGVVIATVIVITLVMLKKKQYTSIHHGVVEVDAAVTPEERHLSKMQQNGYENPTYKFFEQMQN
Chain of Acetylcholinesterase (Electrophorus electricus, UniProt O42275) (O42275 whole entry): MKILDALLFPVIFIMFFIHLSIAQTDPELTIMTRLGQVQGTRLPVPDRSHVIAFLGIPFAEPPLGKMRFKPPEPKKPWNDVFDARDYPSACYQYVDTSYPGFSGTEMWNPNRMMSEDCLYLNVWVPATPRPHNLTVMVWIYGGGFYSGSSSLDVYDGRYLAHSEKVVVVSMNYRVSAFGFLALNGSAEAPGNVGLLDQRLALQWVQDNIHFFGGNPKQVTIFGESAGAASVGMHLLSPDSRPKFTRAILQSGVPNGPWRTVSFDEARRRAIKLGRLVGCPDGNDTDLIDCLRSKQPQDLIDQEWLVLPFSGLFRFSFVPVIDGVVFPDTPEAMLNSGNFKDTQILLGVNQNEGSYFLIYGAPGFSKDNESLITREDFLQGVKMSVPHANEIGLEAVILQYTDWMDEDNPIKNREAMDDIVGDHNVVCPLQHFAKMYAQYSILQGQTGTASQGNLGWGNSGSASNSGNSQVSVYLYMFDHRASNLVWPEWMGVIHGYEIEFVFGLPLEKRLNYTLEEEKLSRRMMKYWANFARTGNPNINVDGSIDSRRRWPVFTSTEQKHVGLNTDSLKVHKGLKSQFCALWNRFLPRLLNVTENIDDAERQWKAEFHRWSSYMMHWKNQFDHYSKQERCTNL
T1 sequence (P10636 whole entry): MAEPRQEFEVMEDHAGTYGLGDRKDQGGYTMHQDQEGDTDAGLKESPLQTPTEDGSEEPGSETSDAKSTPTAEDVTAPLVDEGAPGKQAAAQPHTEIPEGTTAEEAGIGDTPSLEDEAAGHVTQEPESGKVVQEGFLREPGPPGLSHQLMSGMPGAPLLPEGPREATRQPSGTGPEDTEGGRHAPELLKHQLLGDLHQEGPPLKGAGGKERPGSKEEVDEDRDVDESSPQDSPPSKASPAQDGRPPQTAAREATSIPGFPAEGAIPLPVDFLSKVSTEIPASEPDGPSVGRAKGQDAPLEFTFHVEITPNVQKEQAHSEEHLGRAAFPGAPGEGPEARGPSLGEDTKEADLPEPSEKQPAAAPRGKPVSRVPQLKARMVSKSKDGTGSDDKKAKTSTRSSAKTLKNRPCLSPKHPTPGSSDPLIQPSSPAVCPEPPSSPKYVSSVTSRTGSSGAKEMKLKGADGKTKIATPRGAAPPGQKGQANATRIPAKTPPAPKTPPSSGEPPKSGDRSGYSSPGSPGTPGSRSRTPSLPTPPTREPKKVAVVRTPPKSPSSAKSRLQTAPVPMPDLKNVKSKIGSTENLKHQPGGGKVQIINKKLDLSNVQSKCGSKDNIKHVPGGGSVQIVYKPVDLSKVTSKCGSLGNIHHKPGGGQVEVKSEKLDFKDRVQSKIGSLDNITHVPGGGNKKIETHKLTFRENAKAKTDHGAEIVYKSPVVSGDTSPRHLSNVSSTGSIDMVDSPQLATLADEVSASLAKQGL
Chain of Cholinesterase (Homo sapiens, UniProt P06276) (P06276 whole entry): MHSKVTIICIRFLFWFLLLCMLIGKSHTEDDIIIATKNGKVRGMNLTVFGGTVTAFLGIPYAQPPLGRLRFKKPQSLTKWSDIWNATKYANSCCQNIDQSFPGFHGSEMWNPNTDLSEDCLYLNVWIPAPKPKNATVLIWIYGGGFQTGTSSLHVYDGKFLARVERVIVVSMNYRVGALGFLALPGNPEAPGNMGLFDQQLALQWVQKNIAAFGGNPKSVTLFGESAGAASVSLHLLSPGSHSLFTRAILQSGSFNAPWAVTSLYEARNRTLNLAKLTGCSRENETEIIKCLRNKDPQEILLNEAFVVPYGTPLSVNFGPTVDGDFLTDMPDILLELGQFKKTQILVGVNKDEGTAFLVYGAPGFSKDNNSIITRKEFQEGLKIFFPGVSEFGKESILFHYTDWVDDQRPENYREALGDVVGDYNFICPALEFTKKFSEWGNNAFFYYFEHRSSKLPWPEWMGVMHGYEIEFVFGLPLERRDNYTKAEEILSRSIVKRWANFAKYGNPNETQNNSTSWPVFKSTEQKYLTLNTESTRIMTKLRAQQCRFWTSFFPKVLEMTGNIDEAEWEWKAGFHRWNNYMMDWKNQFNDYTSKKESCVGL

In the case of `Cc1ccc(NCCC[C@@H]2CCCN3CCCC[C@H]23)c2c(=O)c3ccccc3oc12`, the IC50 [1] is reported as 0.3 µM, the IC50 [2] is reported as 23 µM and the IC50 [3] is reported as 0.14 µM. For the same compound, the IC50 [4] was 13 µM, the IC50 [5] was 8.81 µM and the IC50 [6] was 0.37 µM.

`Nc1ccc(NC[C@@H]2CCCN3CCCC[C@H]23)c2c(=O)c3ccccc3sc12` gave an IC50 [2] of 8.6 µM and an IC50 [4] of 14 µM.

`CCN(CC)CCCNc1ccc([N+](=O)[O-])c2sc3ccc(OC)cc3c(=O)c12` showed an IC50 [2] of 4.8 µM and an IC50 [4] of 17 µM.

For `COc1ccc2sc3c([N+](=O)[O-])ccc(NCCC[C@@H]4CCCN5CCCC[C@H]45)c3c(=O)c2c1`, the IC50 [1] was 7.31 µM, the IC50 [2] was 3 µM and the IC50 [3] was 0.12 µM. For the same compound, the IC50 [4] was 7.9 µM, the IC50 [5] was 1.75 µM and the IC50 [6] was 2 µM.

Work on `Nc1ccc(NCCC[C@@H]2CCCN3CCCC[C@H]23)c2c(=O)c3ccccc3sc12` yielded an IC50 [4] of 1.3 µM and an inhibition [7] of 26%.

In the case of `COc1ccc2sc3c([N+](=O)[O-])ccc(NCC[C@@H]4CCCN5CCCC[C@H]45)c3c(=O)c2c1`, the IC50 [1] is reported as 1.82 µM, the IC50 [2] is reported as 6.9 µM and the IC50 [3] is reported as 2.3 µM. It also gave an IC50 [4] of 9.1 µM, an IC50 [5] of 4.75 µM and an IC50 [6] of 0.15 µM.

`O=c1c2ccccc2sc2c([N+](=O)[O-])ccc(NC[C@@H]3CCCN4CCCC[C@H]34)c12` gave an IC50 [2] of 15 µM and an IC50 [4] of 20 µM.

Compound `COc1ccc2sc3c(C)ccc(NCCC[C@@H]4CCCN5CCCC[C@H]45)c3c(=O)c2c1` has an Activity [8] of 1.9%, an Activity [9] of 4.4% and an Activity [10] of 17.8%. It also gave an Activity [11] of 4%, an Activity [12] of 6.1% and an Activity [13] of 5.8%. The Activity [14] was 3.4%, the Activity [15] was 27.4% and the Activity [16] was 42.1%. It also gave an Activity [17] of 48.6%, an Activity [18] of 19.6% and an IC50 [2] of 5.9 µM. It also gave an Activity [19] of 5.7%, an Activity [20] of 1.8% and an Activity [21] of 7.1%. The Activity [22] was 2%, the Activity [23] was 1% and the Activity [24] was 3.3%. The Activity [25] was 1.8%, the Activity [26] was 4.2% and the Activity [27] was 27.8%. The Activity [28] was -0.1%, the Activity [29] was 4.9% and the Activity [30] was 37.6%. For the same compound, the Activity [31] was 5.3%, the IC50 [4] was 2.5 µM and the Activity [32] was 5.7%. It also gave an Activity [33] of 9.3%, an Activity [34] of 2.2% and an Activity [35] of 54.3%. It also gave an Activity [36] of 33.6%, an Activity [37] of 1.6% and an Activity [38] of 52.4%. For the same compound, the Activity [39] was 18.4%, the Activity [40] was 3.8% and the Activity [41] was 9.5%. It also gave an Activity [42] of 8.9% and an Activity [43] of 10.7%.

For `COc1ccc2sc3c(C)ccc(NCC[C@@H]4CCCN5CCCC[C@H]45)c3c(=O)c2c1`, the IC50 [1] was 0.71 µM, the IC50 [2] was 14 µM and the IC50 [3] was 5.1 µM. For the same compound, the IC50 [4] was 2.4 µM, the IC50 [5] was 3.59 µM and the IC50 [6] was 0.14 µM.

In the case of `COc1ccc2sc3c([N+](=O)[O-])ccc(NC[C@@H]4CCCN5CCCC[C@H]45)c3c(=O)c2c1`, the IC50 [4] is reported as 11 µM and the inhibition [7] is reported as 32%.
